Screening results as filed in PubChem BioAssay.
Only some compounds are listed: those with a hit (about 5.8% of all), similar ones and a draw of the others.
ROMK primary – human ROMK K+ channel modulation, primary screen. AID 1918. B-score at 10 µM. Tet-inducible ROMK, thallium flux fluorescence; actives lie on both sides. 130,000 compounds, 2% hits;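 active = signal ratio slope over the read window, or its plate-corrected B-score, at least 3 SD from the plate mean, either direction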;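 note: B-score of the F/F0 ratio slope over 7 to 12 s after thallium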
14-3-3 Bad PPI – disrupts binding of bovine 14-3-3 zeta to phospho-Bad peptide; P63103; TR-FRET 14-3-3zeta/Dy647-pBad peptide displacement, 1 h; inhibition, % at 21.7 µM; 220,000 compounds, 0.71% hits; AID 781;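 active = inhibition above about 70%, limit read from the data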;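 note: 0% = full 14-3-3 plus peptide FRET controls and 100% = background without 14-3-3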
KCC2 mod – KCC2 (human) Cl- transport modulation. KCC2 cells, thallium flux FluoZin-2 fluorescence. B-score of Tl+ flux slope (higher = more flux/activation; lower = inhibition) at 10 µM. 190,000 compounds, 2.2% hits. AID 1456;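 active = thallium flux slope and its plate-corrected score both differing from the plate sample mean at a set confidence after two filtering rounds, in either direction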;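 note: slope of fluorescence scaled to starting intensity during 10 to 20 s after thallium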
RBBP9 inh – human RBBP9 hydrolase inhibition; O75884; recombinant RBBP9, FP-Rh probe fluorescence polarization; inhibition, % at 7.94 µM; 220,000 compounds, 0.2% hits;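 active = inhibition above the campaign mean of all tested compounds plus 3 SD, cut at about 14% in these data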;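 note: plate controls were DMSO wells with RBBP9 for no effect and wells lacking RBBP9 protein for full effect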
Target sequence (O75884 whole entry, looked up): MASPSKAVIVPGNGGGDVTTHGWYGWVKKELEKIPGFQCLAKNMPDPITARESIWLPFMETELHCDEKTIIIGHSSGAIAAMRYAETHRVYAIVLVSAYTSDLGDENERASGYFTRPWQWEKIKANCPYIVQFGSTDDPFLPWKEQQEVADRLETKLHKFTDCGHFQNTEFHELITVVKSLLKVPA
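Test system: recombinant human RBBP9. Quantity: 2.5 µM RBBP9 dispensing solution, before mixing. Detection: FP readout at 525/598 nm. Reagent: Serine-hydrolase probe FP-Rh, 375 nM pre-mixing. Measure: % inhibition. Control set: DMSO-treated enzyme wells and wells lacking RBBP9. Buffer or medium: Tris-NaCl-Pluronic buffer, pH 8.0. Times: preincubation 30 min plus labeling 45 min at 25 °C.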
NCF1 inh – inhibitors of human p47phox binding. P14598. p47phox/p22phox peptide binding, fluorescence polarization, 2 h. inhibition, % at 24.7 µM. 220,000 compounds, 0.53% hits;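 active = inhibition above about 30%, limit read from the data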;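 note: 0% = p47phox with labelled peptide and 100% = labelled peptide alone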
Target sequence (P14598 whole entry, looked up): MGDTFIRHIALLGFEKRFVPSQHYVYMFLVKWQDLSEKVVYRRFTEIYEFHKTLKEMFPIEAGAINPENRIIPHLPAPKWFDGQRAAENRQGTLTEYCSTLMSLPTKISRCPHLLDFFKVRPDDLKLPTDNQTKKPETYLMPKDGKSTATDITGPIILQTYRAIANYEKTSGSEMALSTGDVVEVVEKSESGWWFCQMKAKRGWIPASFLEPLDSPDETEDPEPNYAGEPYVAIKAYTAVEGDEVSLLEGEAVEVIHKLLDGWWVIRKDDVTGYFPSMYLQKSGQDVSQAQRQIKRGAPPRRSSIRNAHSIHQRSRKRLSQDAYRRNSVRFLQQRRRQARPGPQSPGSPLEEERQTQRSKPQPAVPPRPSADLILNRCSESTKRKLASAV
WT yeast gro inh – growth inhibition of WT yeast, mitochondrial fusion screen. AID 1362. 190,000 compounds, 2.1% hits. inhibition, % at 10 µM. mitochondrial fusion phenotypic screen, WT strain; in the data active = inhibition above about 58%; tested in S. cerevisiae
KCC2 secondary – confirmation of human KCC2 transport modulators. normalised thallium flux (F/F0 slope) at 10 µM. AID 1713. shares compounds with KCC2 mod. 3,700 compounds, 15% hits. HEK293-KCC2, thallium flux, FluoZin2 fluorescence; stronger effect = higher value;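 active = thallium flux slope above the same plate's solvent-only control mean plus 3 SD; inconclusive = the two replicate wells disagree; inactive = no significant difference from solvent-only control wells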
KCC2 bumet counter – thallium flux despite bumetanide block in KCC2 cells, secondary assay 3. shares compounds with KCC2 mod. HEK293-KCC2 + bumetanide/ouabain, thallium flux FluoZin2; stronger effect = higher value. normalized thallium flux at 10 µM. 3,700 compounds, 49% hits;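 active = thallium entry rate above the same plate's blocked-transporter control wells by more than 3 SD; inconclusive = the two repeat wells disagree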;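 note: raw slope of fluorescence over initial fluorescence between 10 and 20 s after thallium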
KCC2 secondary2 – KCC2 (human) modulation, second secondary assay; shares compounds with KCC2 mod; HEK293-KCC2, thallium flux FluoZin2 fluorescence; actives lie on both sides; F/F0 rise rate, 10–20 s post-thallium; normalized thallium flux at 10 µM; 3,700 compounds, 23% hits; AID 1715;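 active = thallium flux slope more than 3 SD above or below the plate's solvent-only control mean, mostly below; inconclusive = the two repeat wells disagreed; inactive = no significant shift from solvent-only controls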;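 note: raw slope with 0.1% DMSO as baseline and bumetanide as block control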
HEK293 Tl flux – parental HEK flux effect, counter-screen; shares compounds with KCC2 mod; HEK293 parental cells, thallium flux FluoZin2, ouabain; baseline-ratio fluorescence slope, 10–20 s after thallium; thallium flux rate (normalised fluorescence) at 10 µM; 3,700 compounds, 46% hits; AID 1716;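 active = thallium flux rate significantly above the same plate's solvent-only control wells, beyond their mean plus 3 SD; inconclusive = the two replicate wells gave conflicting results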
KCC2 retest ouab – KCC2 (human) modulation, ouabain retest; HEK293-KCC2, thallium flux FluoZin2 fluorescence; bidirectional: low = inhibitor, high = activator; shares compounds with KCC2 mod; raw Tl+ flux slope (below DMSO = inhibition, above = activation) at 10 µM; 3,700 compounds, 48% hits;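 active = thallium flux slope beyond 3 SD from same-plate DMSO control mean in most replicates, usually higher, sometimes lower; inconclusive = repeat tests gave conflicting results; inactive = no significant difference from controls in most replicates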;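 note: slope of initial-normalized fluorescence between seconds 10 and 20 after thallium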
HEK293 Tl flux2 – acts in parental HEK cells, second KCC2 counter-screen | shares compounds with KCC2 mod | HEK293 parental, thallium flux FluoZin-2 fluorescence slope | thallium flux slope at 10 µM | 3,700 compounds, 33% hits;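 active = thallium flux slope above the same plate's solvent-control mean plus 3 SD in both duplicate wells; inconclusive = duplicate wells that disagreed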;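 note: run without ouabain in cells lacking the KCC2 cotransporter; slope of fluorescence scaled to its starting value between 10 and 20 s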
* marks the source's active call; other numbers are inactive results; ? = inconclusive; . = not tested or not shown.

SMILES	ROMK primary	14-3-3 Bad PPI	KCC2 mod	RBBP9 inh	NCF1 inh	WT yeast gro inh	KCC2 secondary	KCC2 bumet counter	KCC2 secondary2	HEK293 Tl flux	KCC2 retest ouab	HEK293 Tl flux2
COc1ccc(-c2cc(C(F)(F)F)n3ncc(C(=O)N4CCCCC4c4cccnc4)c3n2)cc1 (stereo not drawn)	-1.13	-4.4	-0.424	4.8	-5.9	26.9	.	.	.	.	.	.
O=C(CSc1ncnc2sc3c(c12)CCCC3)c1ccco1	0.446	-7.1	19.2*	-5.4	-9.1	11.8	?	0.0953*	0.0378	?	0.0551*	?
COc1ccc(OC)c(-c2csc(N3CCC(c4ccccc4)CC3)n2)c1	-0.0822	-14.0	0.0102	-16.0	-5.1	3.1	.	.	.	.	.	.
COc1cccc(C(=O)CSc2nnc(CNS(=O)(=O)c3ccc(C)cc3)n2C)c1	-0.361	3.7	-4.16*	-6.8	-11.3	-49.9	0.00995	0.00715	0.0324	0.00841	0.0235	0.0114*
Cc1onc(-c2ccccc2Cl)c1C(=O)Nc1ccccc1	.	10.0	0.427	-10.4	3.2	-13.8	.	.	.	.	.	.
Cc1ccccc1NC(=O)OCc1cccnc1Oc1ccc(Cl)cc1	0.278	-8.2	0.334	-4.3	2.8	45.1	.	.	.	.	.	.
O=C(O)c1cccc(NC(=S)NC(=O)c2ccc(-c3ccccc3)cc2)c1	0.0262	-0.7	-6.13*	-2.6	-8.7	-22.8	?	0.00525	0.022*	0.00566*	0.0125*	?
CCCCn1cnc(C(=O)OCC)c1N	0.298	5.1	1.49	-7.9	-3.8	1.0	.	.	.	.	.	.
CC1CCc2sc(-c3n[nH]c(=S)o3)cc2C1 (stereo not drawn)	1.94	8.8	38.6*	-2.0	0.2	51.7	0.0211*	0.104*	0.0323	0.0304*	0.0529*	0.0151*
CNc1nc(-c2ccc3c(c2)CCN3C(=O)c2ccccc2F)cs1	0.266	-6.0	-4.26*	-11.6	5.4	12.2	0.009	0.00654	0.0348	0.00363	0.0188	0.0112
CC(C)(C)OC(=O)N1CCC[C@H]1C(=O)N/N=C/c1cccc2nccnc12	.	6.2	0.789	-4.3	-10.6	.	.	.	.	.	.	.
O=C(NC(=S)Nc1ccccc1)c1cncc(C#Cc2ccccc2)c1	0.0122	4.0	23.5*	-10.7	-2.5	.	?	0.0231*	0.0287	0.00997*	0.0393*	?
Cc1onc(-c2ccccc2Cl)c1C(=O)NC(=S)Nc1ccc(C(C)(C)C)cc1	-0.369	4.1	6.89*	-8.9	-10.3	.	0.00732	0.0118*	0.0312	0.0131*	0.0221	0.013*
FC(F)(F)c1cnc(COc2ccc(Cl)cc2Cl)c(Cl)c1	0.694	1.5	-0.494	2.0	-6.2	.	.	.	.	.	.	.
FC(F)Oc1ccc(NC(=S)NCc2ccccc2)cc1	.	1.0	-0.785	3.7	-41.0	0.3	.	.	.	.	.	.
C(=N\Nc1nc(Nc2ccccc2)nc(Nc2ccccc2)n1)/c1ccncc1	0.0391	4.0	0.36	4.2	7.2	-20.1	.	.	.	.	.	.
